For one compound, inhibition and Activity results are on record in ChEMBL document CHEMBL1828498, “Identification and characterization of a novel integrin-linked kinase inhibitor” (J Med Chem, 2011).

Calls of active or inactive are those of the source. Unless noted, the rule behind the calls is not given here.

In series [1] the test system is 3-phosphoinositide dependent protein kinase-2, PDK2. Description: Inhibition of PDK2 in human MDA-MB-231 cells assessed as Akt Ser-473 dephosphorylation by Western blot analysis. The series is classed as functional, cell-based. The method, boiled down:
(§1)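 Cells exposed 24 h in 5% FBS medium, final DMSO 0.1%; lysed in 1% SDS/10 mM EDTA/50 mM Tris pH 8.1, equal protein on SDS-PAGE, nitrocellulose, primary antibody 1:1000 at 4°C for 2 h, HRP secondary 1:5000, ECL detection; blots representative of three independent experiments.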

The test system of series [2] is PC-3. Description: Reduction in YB-1 concentration in human PC3 cells after 24 hrs by Western blot analysis. The format is functional, cell-based. The method, boiled down: (§2)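 PC-3 versus stable PC-3/CA-ILK, or SKBR3 versus transient SKBR3/CA-ILK (electroporation, used 48 h after), treated 24 h in 5% FBS medium; immunoblotting with ECL; representative of three experiments.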
A general note: A western blot detects proteins with antibodies after separation by electrophoresis.

Series [3] relates to PC-3. Description: Reduction in HER2 concentration in human PC3 cells after 24 hrs by Western blot analysis. The format is functional, cell-based. The procedure, abridged: as §2
For series [4], the system named is SK-BR-3. Put plainly: Reduction in YB-1 concentration in human SKBR3 cells after 24 hrs by Western blot analysis. The series is classed as functional, cell-based. The method, boiled down: as §2
For series [5], the system named is SK-BR-3. Put plainly: Reduction in YB-1 mRNA expression in human SKBR3 cells expressing constitutively active ILK after 24 hrs by RT-PCR analysis. The format is functional, cell-based. The procedure, abridged:
(§3)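 PC-3, PC-3/CA-ILK, SKBR3 and SKBR3/CA-ILK cells treated 24 h in 5% FBS medium; total RNA from 1 × 10^6 cells by Trizol, 1 μg reverse-transcribed, then PCR with gene-specific primers and β-actin reference.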

The subject of series [6] is SK-BR-3. Put plainly: Reduction in HER2 mRNA expression in human SKBR3 cells expressing constitutively active ILK after 24 hrs by RT-PCR analysis. The series is classed as functional, cell-based. The procedure, abridged: as §3
Series [7] addresses Cyclin-dependent kinase 5/CDK5 activator 1 (Homo sapiens) (UniProt Q00535+Q15078). Put plainly: Inhibition of CDK5/p25 at 5 uM assessed as remaining activity. The format is protein-complex assay. The method, boiled down: (§4)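 Panel of 20 recombinant kinases, profiled by a commercial vendor.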
The target in series [8] is Mast/stem cell growth factor receptor Kit (Homo sapiens) (UniProt P10721). Description: Inhibition of cKit at 5 uM assessed as remaining activity.
Mast/stem cell growth factor receptor Kit (Homo sapiens), sequence (P10721 whole entry): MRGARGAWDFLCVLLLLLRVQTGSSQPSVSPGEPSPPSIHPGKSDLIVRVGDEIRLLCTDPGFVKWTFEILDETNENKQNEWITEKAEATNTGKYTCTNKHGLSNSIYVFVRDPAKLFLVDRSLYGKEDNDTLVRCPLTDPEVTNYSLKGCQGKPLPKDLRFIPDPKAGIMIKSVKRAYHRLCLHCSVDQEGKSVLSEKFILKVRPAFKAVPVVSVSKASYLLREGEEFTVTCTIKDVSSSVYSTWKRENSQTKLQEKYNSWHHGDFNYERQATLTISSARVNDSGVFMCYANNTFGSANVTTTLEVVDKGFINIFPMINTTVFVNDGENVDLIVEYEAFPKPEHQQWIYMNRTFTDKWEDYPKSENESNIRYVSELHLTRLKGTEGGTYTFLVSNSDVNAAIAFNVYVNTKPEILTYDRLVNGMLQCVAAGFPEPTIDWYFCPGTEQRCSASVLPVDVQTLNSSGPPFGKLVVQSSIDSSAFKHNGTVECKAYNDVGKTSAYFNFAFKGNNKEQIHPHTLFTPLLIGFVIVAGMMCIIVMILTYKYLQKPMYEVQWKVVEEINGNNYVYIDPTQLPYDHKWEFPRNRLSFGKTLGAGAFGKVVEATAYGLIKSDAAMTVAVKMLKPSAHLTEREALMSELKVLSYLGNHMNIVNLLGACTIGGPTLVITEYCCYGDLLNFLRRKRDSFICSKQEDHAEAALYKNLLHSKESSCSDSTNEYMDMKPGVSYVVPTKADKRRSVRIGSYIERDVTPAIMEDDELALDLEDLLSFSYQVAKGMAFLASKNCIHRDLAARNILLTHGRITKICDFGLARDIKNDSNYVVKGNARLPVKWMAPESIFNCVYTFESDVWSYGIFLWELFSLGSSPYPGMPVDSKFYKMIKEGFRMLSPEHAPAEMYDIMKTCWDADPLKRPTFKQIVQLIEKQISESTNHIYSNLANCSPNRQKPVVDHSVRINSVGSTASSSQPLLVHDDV
Series [9] deals with Epidermal growth factor receptor (Homo sapiens) (UniProt P00533). Description: Inhibition of EGFR at 5 uM assessed as remaining activity. The method, boiled down: as §4
Epidermal growth factor receptor (Homo sapiens), sequence (P00533 whole entry): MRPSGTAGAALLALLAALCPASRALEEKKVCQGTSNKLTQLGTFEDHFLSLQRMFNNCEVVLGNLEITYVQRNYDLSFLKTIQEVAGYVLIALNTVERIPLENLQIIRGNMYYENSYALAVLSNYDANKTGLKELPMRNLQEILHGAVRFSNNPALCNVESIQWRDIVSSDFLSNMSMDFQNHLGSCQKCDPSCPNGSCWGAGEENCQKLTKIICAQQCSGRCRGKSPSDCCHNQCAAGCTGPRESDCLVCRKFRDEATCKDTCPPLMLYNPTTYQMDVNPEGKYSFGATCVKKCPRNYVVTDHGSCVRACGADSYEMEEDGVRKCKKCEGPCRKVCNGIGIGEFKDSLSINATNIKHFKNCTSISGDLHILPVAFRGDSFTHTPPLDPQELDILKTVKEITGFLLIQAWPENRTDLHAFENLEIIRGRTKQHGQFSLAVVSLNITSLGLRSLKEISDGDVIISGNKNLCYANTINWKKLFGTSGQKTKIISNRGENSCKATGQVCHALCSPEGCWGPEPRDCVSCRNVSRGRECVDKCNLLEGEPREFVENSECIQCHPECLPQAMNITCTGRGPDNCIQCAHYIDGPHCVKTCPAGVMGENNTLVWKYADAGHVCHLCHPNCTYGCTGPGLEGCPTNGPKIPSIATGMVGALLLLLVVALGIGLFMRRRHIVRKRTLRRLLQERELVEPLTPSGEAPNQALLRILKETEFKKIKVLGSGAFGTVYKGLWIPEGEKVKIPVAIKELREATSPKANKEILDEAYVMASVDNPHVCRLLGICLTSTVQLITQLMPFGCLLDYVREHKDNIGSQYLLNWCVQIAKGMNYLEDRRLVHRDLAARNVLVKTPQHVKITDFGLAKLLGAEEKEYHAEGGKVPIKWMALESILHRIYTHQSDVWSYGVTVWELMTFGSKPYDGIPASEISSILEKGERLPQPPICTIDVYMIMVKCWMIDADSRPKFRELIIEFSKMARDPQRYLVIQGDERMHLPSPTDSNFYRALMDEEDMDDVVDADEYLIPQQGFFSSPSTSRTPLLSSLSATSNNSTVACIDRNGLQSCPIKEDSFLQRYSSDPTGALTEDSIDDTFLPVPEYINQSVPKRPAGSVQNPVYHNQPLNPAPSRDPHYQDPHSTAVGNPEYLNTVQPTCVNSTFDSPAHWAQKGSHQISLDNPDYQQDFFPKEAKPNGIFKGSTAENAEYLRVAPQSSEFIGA
For series [10], the target named is Receptor-type tyrosine-protein kinase FLT3 (Homo sapiens) (UniProt P36888). Description: Inhibition of Flt3 at 5 uM assessed as remaining activity. The procedure, abridged:
as §4

In series [11] the target is T1, Scaffold protein ILK (Homo sapiens) (UniProt Q13418).
T1 sequence (whole entry): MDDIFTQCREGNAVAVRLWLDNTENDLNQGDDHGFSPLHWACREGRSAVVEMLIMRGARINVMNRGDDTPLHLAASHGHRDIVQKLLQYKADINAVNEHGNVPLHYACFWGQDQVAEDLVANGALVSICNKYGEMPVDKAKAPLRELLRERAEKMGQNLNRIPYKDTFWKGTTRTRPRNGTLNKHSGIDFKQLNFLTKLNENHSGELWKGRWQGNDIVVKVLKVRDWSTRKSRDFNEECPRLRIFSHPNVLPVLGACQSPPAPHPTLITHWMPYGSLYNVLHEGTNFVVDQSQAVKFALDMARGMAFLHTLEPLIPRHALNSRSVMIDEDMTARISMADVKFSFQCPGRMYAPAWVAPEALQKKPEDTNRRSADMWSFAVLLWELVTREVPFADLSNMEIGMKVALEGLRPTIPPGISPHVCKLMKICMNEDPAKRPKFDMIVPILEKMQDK
Put plainly: Inhibition of ILK in human PC3 cells assessed as decrease in phosphorylated JNK concentration by Western blot analysis. The format is cell-based. Conditions: PC-3. The method, boiled down: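 PC-3 cells exposed to graded concentrations for 24 h in 5% FBS medium. Immunoblotting for phospho-Tyr397-FAK, ERK1/2, p38 and JNK. Lysis in 1% SDS buffer, primary antibody 1:1000 at 4°C for 2 h, ECL. Three independent experiments.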

Series [12] concerns Mus musculus. Put plainly: Toxicity in nude mouse assessed as weight loss at 25 mg/kg, po administered for 35 days. The following applies: in vivo, 840 h. The series is classed as organism-based. Also noted: dose 25 mg/kg, route oral. The procedure, abridged:
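Male NCr nude mice bearing s.c. PC-3 tumors, dosed once daily by oral gavage in 0.5% methylcellulose/0.1% Tween 80 vehicle, 10 μL/g, for 35 days; body weight recorded weekly.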

Series [13] concerns Mus musculus. Description: Decrease in phosphorylation of YB-1 in human PC3 cells xenografted nude mouse tumor lysate at 25 mg/kg, po administered for 35 days by Western blot analysis. The format is functional, organism-based. Also noted: dose 25 mg/kg. Conditions: Neoplasm, PC-3. The procedure, abridged: (§5)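 Male NCr athymic nude mice, 5–7 weeks, with s.c. PC-3 xenografts (0.5 × 10^6 cells in 50% Matrigel), dosed by oral gavage once daily for 35 days. Vehicle 0.5% methylcellulose, 0.1% Tween 80 in water, 10 μL/g. Tumors snap-frozen at sacrifice; three tumors per group immunoblotted.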
(In general: Xenograft models place foreign cells or tissue in a host animal.)

The subject of series [14] is Mus musculus. Put plainly: Decrease in phosphorylation of HER2 in human PC3 cells xenografted nude mouse tumor lysate at 25 mg/kg, po administered for 35 days by Western blot analysis. The format is functional, organism-based. Also noted: dose 25 mg/kg. The following applies: Neoplasm, PC-3. The method, boiled down:
as §5

In series [15] the test system is Mus musculus. Put plainly: Decrease in phosphorylation of EGFR in human PC3 cells xenografted nude mouse tumor lysate at 25 mg/kg, po administered for 35 days by Western blot analysis. The series is classed as functional, organism-based. Also noted: dose 25 mg/kg. The following applies: Neoplasm, PC-3. The method, boiled down: as §5
The target in series [16] is T2, 3-phosphoinositide-dependent protein kinase 1 (Homo sapiens) (UniProt O15530).
T2 sequence (whole entry): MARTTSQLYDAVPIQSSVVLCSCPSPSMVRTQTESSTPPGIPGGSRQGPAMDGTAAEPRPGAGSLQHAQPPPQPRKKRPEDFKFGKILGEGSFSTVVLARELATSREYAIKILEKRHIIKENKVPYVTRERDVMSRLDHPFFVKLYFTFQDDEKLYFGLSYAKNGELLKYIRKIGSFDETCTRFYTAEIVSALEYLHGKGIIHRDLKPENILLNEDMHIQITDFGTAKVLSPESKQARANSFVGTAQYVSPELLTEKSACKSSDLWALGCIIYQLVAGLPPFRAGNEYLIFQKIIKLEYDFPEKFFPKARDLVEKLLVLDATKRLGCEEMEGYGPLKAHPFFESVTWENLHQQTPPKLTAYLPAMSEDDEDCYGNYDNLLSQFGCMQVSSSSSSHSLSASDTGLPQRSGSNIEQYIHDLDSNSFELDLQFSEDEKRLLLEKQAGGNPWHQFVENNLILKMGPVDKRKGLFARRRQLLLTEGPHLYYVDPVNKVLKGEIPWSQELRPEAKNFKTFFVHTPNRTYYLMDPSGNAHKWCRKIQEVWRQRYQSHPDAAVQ
Description: Inhibition of PDK2 in human PC3 cells assessed as Akt Thr-308 dephosphorylation by Western blot analysis. The series is classed as functional, cell-based. Conditions: PC-3. The method, boiled down: as §1

Series [17] deals with PC-3. Description: Induction of apoptosis in human PC3 cells assessed as early apoptotic cells at 1 uM by annexin V/PI staining (reference value: 5.6%). The series is classed as functional.
The subject of series [18] is PC-3. Put plainly: Induction of apoptosis in human PC3 cells assessed as early apoptotic cells at 3 uM by annexin V/PI staining (reference value: 5.6%). The series is classed as functional.

Cyclin-dependent kinase 5/CDK5 activator 1 (Homo sapiens), sequence (Q00535 whole entry): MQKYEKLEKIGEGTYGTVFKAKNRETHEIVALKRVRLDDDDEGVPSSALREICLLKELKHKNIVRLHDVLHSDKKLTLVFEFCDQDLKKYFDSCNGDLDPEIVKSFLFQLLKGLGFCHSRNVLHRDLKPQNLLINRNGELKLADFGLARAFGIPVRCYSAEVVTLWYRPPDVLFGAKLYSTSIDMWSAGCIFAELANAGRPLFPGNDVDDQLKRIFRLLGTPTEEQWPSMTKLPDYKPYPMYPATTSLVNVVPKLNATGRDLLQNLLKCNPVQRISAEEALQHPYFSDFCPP
Cyclin-dependent kinase 5/CDK5 activator 1 (Homo sapiens), sequence (Q15078 99-307 partner limits assumed): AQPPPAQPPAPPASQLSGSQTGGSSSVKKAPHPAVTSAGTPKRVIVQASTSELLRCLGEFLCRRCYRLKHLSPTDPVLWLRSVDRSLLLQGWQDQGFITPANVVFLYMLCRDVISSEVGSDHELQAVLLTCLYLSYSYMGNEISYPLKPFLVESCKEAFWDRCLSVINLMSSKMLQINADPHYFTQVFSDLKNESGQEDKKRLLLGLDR
Receptor-type tyrosine-protein kinase FLT3 (Homo sapiens), sequence (P36888 whole entry): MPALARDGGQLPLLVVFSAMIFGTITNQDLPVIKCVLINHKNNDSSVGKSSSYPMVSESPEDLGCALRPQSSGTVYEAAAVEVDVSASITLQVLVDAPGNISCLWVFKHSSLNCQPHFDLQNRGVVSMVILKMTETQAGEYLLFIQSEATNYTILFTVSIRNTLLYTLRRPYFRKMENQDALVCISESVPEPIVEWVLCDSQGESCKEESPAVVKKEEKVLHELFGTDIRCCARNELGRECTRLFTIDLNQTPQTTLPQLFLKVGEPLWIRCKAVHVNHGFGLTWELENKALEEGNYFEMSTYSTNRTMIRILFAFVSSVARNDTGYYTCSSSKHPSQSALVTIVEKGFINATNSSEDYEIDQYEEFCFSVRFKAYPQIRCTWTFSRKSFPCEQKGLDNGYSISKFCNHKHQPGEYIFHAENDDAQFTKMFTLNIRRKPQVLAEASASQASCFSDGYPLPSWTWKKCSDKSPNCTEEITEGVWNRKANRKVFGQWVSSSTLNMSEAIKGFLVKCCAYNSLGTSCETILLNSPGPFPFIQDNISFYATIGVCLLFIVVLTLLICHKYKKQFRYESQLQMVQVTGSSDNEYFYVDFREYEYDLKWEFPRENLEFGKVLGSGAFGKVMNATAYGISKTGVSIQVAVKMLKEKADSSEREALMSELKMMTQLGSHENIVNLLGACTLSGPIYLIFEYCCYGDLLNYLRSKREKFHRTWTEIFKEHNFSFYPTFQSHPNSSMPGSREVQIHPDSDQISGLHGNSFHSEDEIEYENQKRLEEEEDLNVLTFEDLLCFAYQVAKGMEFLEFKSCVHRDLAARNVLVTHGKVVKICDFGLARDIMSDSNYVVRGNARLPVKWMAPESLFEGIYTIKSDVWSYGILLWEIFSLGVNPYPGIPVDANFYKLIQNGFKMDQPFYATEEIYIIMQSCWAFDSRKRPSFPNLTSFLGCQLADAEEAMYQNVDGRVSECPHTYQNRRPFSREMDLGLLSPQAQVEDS

For the compound `CNC(=O)CCc1cc(-c2ccc(-c3ccc(C(F)(F)F)cc3)cc2)n(-c2ccc(N3CCNCC3)cc2)n1`, in series [1], the inhibition entry was “Dose-dependent effect”. The Activity entry in the series with PC-3 [2] was “Dose-dependent effect”; in the series on PC-3 [3], “Dose-dependent effect”; with SK-BR-3 [4], “Dose-dependent effect”; in [7], 98%; in [8], 100%; in [9], 103%. The Activity is 66% in series [10], “Non-toxic” in the series on Mus musculus [12], 6.3% in the series with PC-3 [17] and 12.1% with PC-3 [18]. Moreover, the result with SK-BR-3 [5] and in the series on SK-BR-3 [6] was inactive. The inhibition result in series [11] and in series [16] was “inactive” each time. The result in the series on Mus musculus [13], in the series on Mus musculus [14] and in the series with Mus musculus [15] was Active.
